Measured values taken from ChEMBL document CHEMBL1148470, “Synthesis, SAR, crystal structure, and biological evaluation of benzoquinoliziniums as activators of wild-type and mutant cystic fibrosis transmembrane conductance regulator channels” (J Med Chem, 2004).
pEC50: −log10 of the molar value.

Key:
[1] = biological target: T1, Cystic fibrosis transmembrane conductance regulator (Homo sapiens, UniProt P13569); assay: Percent activation of wild type CFTR dependent efflux was determined by measuring the rate of iodide [125I]- efflux from transfected CHO cells; type: functional, cell-based; parameters: concentration or dose not given beside the values
Outline: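 CHO cells stably expressing wild-type CFTR (MEM, 7% FBS, 100 μM methotrexate), grown in 24-well plates. Loaded 30 min at 37 °C in efflux buffer (NaCl/KCl/MgCl2/glucose/HEPES, pH 7.4) with 1 μM KI and 125I; medium sampled every 1 min up to 11 min, drug after four baseline aliquots, compounds at 250 μM. Peak efflux rate expressed relative to 5 μM forskolin (=100%); mean ± SEM, n experiments.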
Target sequence in this assay (P13569 whole entry, looked up): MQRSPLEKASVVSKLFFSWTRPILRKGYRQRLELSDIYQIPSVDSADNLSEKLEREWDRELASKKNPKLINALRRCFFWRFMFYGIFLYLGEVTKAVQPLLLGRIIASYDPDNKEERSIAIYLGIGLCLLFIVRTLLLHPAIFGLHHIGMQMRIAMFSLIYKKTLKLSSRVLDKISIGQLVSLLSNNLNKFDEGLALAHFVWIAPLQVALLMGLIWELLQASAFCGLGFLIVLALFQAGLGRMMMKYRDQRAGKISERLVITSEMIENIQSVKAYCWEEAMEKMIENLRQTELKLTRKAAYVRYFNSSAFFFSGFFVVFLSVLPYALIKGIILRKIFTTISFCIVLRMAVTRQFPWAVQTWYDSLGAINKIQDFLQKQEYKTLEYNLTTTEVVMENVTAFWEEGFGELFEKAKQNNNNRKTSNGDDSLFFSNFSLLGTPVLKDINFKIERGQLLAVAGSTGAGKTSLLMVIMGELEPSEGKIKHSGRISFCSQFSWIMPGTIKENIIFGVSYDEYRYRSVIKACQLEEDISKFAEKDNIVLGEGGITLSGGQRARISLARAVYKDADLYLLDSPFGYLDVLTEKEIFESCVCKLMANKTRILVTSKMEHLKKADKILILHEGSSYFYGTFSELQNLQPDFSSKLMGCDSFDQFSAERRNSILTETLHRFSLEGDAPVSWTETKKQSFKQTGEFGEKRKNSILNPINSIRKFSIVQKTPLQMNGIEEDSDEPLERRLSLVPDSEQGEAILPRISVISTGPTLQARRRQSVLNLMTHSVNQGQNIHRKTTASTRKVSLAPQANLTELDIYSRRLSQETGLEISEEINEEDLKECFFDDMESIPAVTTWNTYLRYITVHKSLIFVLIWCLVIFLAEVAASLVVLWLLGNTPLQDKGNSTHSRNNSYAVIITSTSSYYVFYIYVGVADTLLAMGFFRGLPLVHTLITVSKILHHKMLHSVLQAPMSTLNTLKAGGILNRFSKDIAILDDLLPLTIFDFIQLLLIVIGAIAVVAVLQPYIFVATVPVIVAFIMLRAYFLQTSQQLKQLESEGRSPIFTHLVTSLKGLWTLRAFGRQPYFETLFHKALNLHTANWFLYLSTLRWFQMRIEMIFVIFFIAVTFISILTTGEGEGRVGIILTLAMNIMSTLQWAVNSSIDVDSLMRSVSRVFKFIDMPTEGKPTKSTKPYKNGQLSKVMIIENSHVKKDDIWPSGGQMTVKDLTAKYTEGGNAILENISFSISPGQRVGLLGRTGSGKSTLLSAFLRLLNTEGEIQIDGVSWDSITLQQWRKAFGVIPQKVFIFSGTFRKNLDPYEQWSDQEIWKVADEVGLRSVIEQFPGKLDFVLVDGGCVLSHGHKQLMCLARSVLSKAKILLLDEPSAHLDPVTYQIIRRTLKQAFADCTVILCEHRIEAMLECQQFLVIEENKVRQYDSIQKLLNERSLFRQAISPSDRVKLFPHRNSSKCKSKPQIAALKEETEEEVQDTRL

[2] = biological target: Cystic fibrosis transmembrane conductance regulator (Homo sapiens, UniProt P13569, G551D); assay: Half-Maximal effective concentration of compound required to stimulate of G551D-CFTR activity in the presence of 10 uM Fsk; type: functional
Sequence of Cystic fibrosis transmembrane conductance regulator (Homo sapiens, UniProt P13569, G551D) (P13569 whole entry G551D): as the sequence (P13569 whole entry, looked up) above, with G551D counted along it
Outline: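 G551D-CFTR stably expressed in CHO cells. The ¹²⁵I efflux assay was run on a robot: cells were loaded for 30 min at 37 °C in HEPES buffer pH 7.4 containing 1 μM KI and 1 μCi/mL ¹²⁵I, and efflux was sampled each minute for up to 11 min (4 baseline samples). Cells were exposed to 10 μM Fsk, then to increasing compound concentrations. EC50 came from %-of-maximal-effect curves, n = 6, mean ± SEM.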

[3] = biological target: T1, Cystic fibrosis transmembrane conductance regulator; assay: Half-Maximal effective concentration of compound required to stimulate of wild type-CFTR activity in the presence of 1 uM Fsk
Target sequence in this assay (P13569 whole entry): as the sequence (P13569 whole entry, looked up) above

Activation [1] [%] | pEC50 [2] | pEC50 [3] | SMILES
19 | – | – | Cc1c(O)c2cccc(Cl)c2[n+]2ccccc12
33 | 6.12 | 5.77 | CCCCc1c(O)c2c(Cl)cccc2[n+]2ccccc12
37 | 4.02 | 4.15 | CCOC(=O)c1c(O)c2cccc(F)c2[n+]2ccccc12
6 | – | – | Oc1c(-c2ccccc2)c2cccc[n+]2c2c(Cl)cccc12
24 | < 3.70 | 3.85 | Oc1cc2cccc[n+]2c2c(Cl)cccc12
< 5 | – | – | Oc1c2c3c(ccc[n+]3c3cccc(F)c13)CC2
< 5 | – | – | CCOC(=O)c1c(O)c2cc(F)ccc2[n+]2ccccc12
< 5 | – | – | Oc1cc2cccc[n+]2c2cc(Cl)ccc12
38 | 4.70 | 4.68 | CCCCCc1c(O)c2cccc(Cl)c2[n+]2ccccc12
< 5 | – | – | Oc1cc2cccc[n+]2c2c(F)cccc12
6 | – | – | CCOC(=O)c1c(O)c2ccc(F)cc2[n+]2ccccc12
26 | 4.49 | 4.59 | CC(C)Cc1c(O)c2cccc(Cl)c2[n+]2ccccc12
< 5 | – | – | Nc1cc2cccc[n+]2c2c(Cl)cccc12
11 | – | – | Oc1cc2cccc[n+]2c2ccc(F)cc12
100 | – | – | C=C[C@@]1(C)CC(=O)[C@]2(O)[C@@]3(C)[C@@H](O)CCC(C)(C)[C@@H]3[C@H](O)[C@H](OC(C)=O)[C@@]2(C)O1
16 | – | – | Oc1cc2cccc[n+]2c2cc(F)ccc12
6 | – | – | Nc1cc2[n+](c3ccc(Cl)cc13)CCc1c-2[nH]c2ccccc12
18 | – | – | Oc1cc2cccc[n+]2c2ccc(Cl)cc12
< 5 | – | – | Nc1cc2cccc[n+]2c2cccc(Cl)c12
< 5 | – | – | Oc1cc2cccc[n+]2c2cccc(F)c12
46 | – | – | Nc1cc2[n+](c3c(Cl)cccc13)CCc1c-2[nH]c2ccccc12
45 | 4.47 | 4.63 | CCCCc1c(O)c2cccc(Cl)c2[n+]2ccccc12
32 | 4.32 | 4.27 | CCCc1c(O)c2cccc(Cl)c2[n+]2ccccc12
20 | < 3.70 | 3.84 | Oc1cc2cccc[n+]2c2cccc(Cl)c12
30 | – | – | Nc1cc2[n+](c3cccc(Cl)c13)CCc1c-2[nH]c2ccccc12
8 | – | – | CCOC(=O)c1c(O)c2c(F)cccc2[n+]2ccccc12
